# Source: PubChem
# Only some compounds are listed: those with a hit (about 2.2% of all), similar ones and a draw of the others.
# PglD DTNB: inhibitors of Campylobacter jejuni PglD acetyltransferase. purified PglD enzyme, DTNB colorimetric CoA detection. inhibition, % at 12.5 µM. actives 0.098% (n = 360,000); in the data active means inhibition above about 16%, passing the limit was not always enough; inconclusive means no clear call, values can overlap the other calls
# rRNA inh HTS: inhibits bacterial ribosomal RNA function over humanized ribosomes; E. coli WT GFP vs humanized-ribosome RFP mutants, fluorescence, 24 h; stronger effect = lower value; DMSO median 0, no signal -100; actives 1.6% (n = 350,000); GFP signal change (wild-type ribosome), % (test concentration not listed);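 active means significant combined selectivity score with lowered wild-type GFP, culture density cut under 30%, mutant RFP and density less affected; inactive means any of these conditions unmet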
# CR mimetic SO: lowers age-related superoxide in aged yeast cells. AID 2690. S. cerevisiae aged cells, superoxide DHE fluorescence; stronger effect = lower value. superoxide response (% of plate mean), % at 10 µM. actives 0.18% (n = 330,000);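 active means superoxide response under a set limit, about three screen SD below normal, cut at about 65% in these data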;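 further: yeast aged for seven days with compound at 30 °C before DHE staining; 100% = average MFI of all compound-treated wells on the plate with controls excluded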
# Cneo AK release: causes C. neoformans cell lysis | AID 651654 | adenylate kinase release luminescence, 4 h; normalised: neutral wells 0, clomiphene wells 100 | actives 0.2% (n = 360,000) | lysis activity, % at 15 µM;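 active means mean lysis activity across replicates of at least 80%, whatever share of replicates individually reach that level; inactive means mean lysis activity below 80%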
#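 Material: C. neoformans cells; Schedule: 4 h static compound exposure, 37 °C, read 1 h post-reagent; Measured by: adenylate kinase release luminescence; Read-out: signal increase indicating cell lysis; Controls: Clomiphene as positive lysis control.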
# SUMO Mot1 rescue: inhibitors of SUMOylation pathway: yeast Mot1-301 growth rescue; S. cerevisiae Mot1-301 growth rescue, ATP luminescence, 38.5C; percent above DMSO median, 100 means doubled; growth rescue, % at 18.8 µM; actives 1% (n = 320,000); AID 2716;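 active means every valid replicate shows activation above 250% relative to neutral control wells; inactive means the rest, any valid replicate at or below 250%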;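 further: OY570 slx delta 5 strain wells were the positive control but not used for scaling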
# AID977621: growth inhibition of wild-type GFP E. coli, dose response, H69 mutant RFP, cherry-pick; E. coli wild-type GFP strain growth, fluorescence, 24 h; shares compounds with rRNA inh HTS; 1,900 tested, under 10 active; activity change, negative = inhibition at 50 µM;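 active means Wild-type ribosome reporter drop at least double the humanized mutant ribosome reporter drop, growth loss under a set limit; inconclusive means no clear call, values can overlap the other calls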;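 further: wild-type GFP and H69 mutant RFP strains grown together 50/50 in each well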
# AID977628: growth of wild-type and h24-humanized E. coli strains – h24 mutant RFP vs wild-type GFP, cherry-pick, dose response. shares compounds with rRNA inh HTS. E. coli WT GFP strain growth, fluorescence, 24 h. activity change, negative = inhibition at 50 µM. 1,900 tested, under 10 active;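 active means compound lowering the normal-ribosome reporter at least twice as much as the humanized-ribosome reporter, growth loss under a set limit; inconclusive means no clear call, values can overlap the other calls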;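 further: wild-type GFP and h24 humanized RFP strains co-cultured 1 to 1 per well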
# Numbers without * were called inactive; ? = inconclusive; / = not tested or not shown; ! = not active in a repeat.
SMILES,PglD DTNB,rRNA inh HTS,CR mimetic SO,Cneo AK release,SUMO Mot1 rescue,AID977621,AID977628
C[C@H](O)C#Cc1cnc2c(c1)C(=O)N([C@H](C)CO)C[C@@H](C)[C@@H](CN(C)C(=O)c1ccccc1)O2,-1,-3,/,2,/,/,/
COc1ccc(NC(=O)c2cccs2)cc1C(=O)N1CCN(c2ccccc2)CC1,3,-21*,98,0,-1,-7,-14
COc1ccc(C)c2sc(N(CCN(C)C)C(=O)c3ccc(S(=O)(=O)N(C)c4ccccc4)cc3)nc12,-2,-12*,/,4,/,/,-0.093
COc1ccc(-c2csc(C)n2)cc1Br,4,-29*,114,4,86,-17,-13
C[C@@H]1CN([C@@H](C)CO)S(=O)(=O)c2ccc(-c3cccnc3)cc2O[C@@H]1CN(C)C(=O)C1CC1,/,-4,/,/,/,/,/
C[C@@H]1CCCCO[C@H](CN(C)C(=O)NC2CCCCC2)[C@H](C)CN([C@@H](C)CO)C(=O)c2cc(NS(=O)(=O)c3ccccc3)ccc2O1,-1,-4,/,1,/,/,/
CC(C)(C)NC(=O)C(c1ccncc1)N(Cc1ccc(F)cc1)C(=O)c1ccc(-c2ccccc2)[nH]1 (stereo not given),/,-21*,98,/,-35,10,1.3
O=C(NCC1CCCO1)c1ccc(Cl)c(S(=O)(=O)Nc2ccccc2)c1 (stereo not given),0,2,91,-1,-19,/,/
CS(=O)(=O)c1ccc(C(=O)Nc2nc(-c3ccco3)c(-c3ccco3)s2)cc1,-6,-19*,/,-2,/,-11,?
O=C(NCCC1=CCCCC1)c1ccc(Cl)c(S(=O)(=O)Nc2ccccc2)c1,-2,-20*,103,8,7,-13,/
COC(=O)[C@]1(C)N[C@H](CN(C)S(=O)(=O)c2ccc(F)cc2)[C@@H]2C(=O)N(Cc3ccccc3)C(=O)[C@@H]21,1,-1,81,3,/,/,/
CCOC(=O)c1sc(Nc2cccc(Cl)c2)nc1C,3,-23*,100,-1,7,-9.1,2.7
CC(=O)Nc1ccc(S(=O)(=O)Nc2cccc(-c3nc4cc(C)ccc4o3)c2)cc1,7,-18*,98,0,2,-3.9,/
COc1ccc(-c2nn(-c3ccccc3C)cc2CNCc2cccnc2)cc1F,-1,-18*,95,0,-23,3.6,-12
CC(=O)N1CC2(C1)[C@H](c1ccccc1)[C@H](CO)N2C(=O)c1ccncc1,/,3,/,/,/,/,/
COc1ccc(NC(=O)N2CCC3(CC2)CN(C(C)=O)[C@@H](CO)c2[nH]c4cc(OC)ccc4c23)cc1,/,-1,/,/,/,/,/
CN(Cc1ccc(Cl)s1)C(=O)CNC(=O)CNC(=O)c1ccc(Cl)cc1Cl,/,-27*,89,0,4,/,-5.2
O=C(NCc1ccccc1)c1cc(S(=O)(=O)N2CCCCC2)ccc1N1CCOCC1,2,-18*,99,0,-13,-8.3,-4.6
Cn1nc(C(=O)Nc2cccc(S(=O)(=O)N3CCCCC3)c2)c2ccccc2c1=O,4,-17*,/,/,/,0.57,-0.87
Cc1noc(C)c1NC(=O)N(C)C[C@H]1Oc2c(NC(=O)Nc3ccc4c(c3)OCO4)cccc2C(=O)N([C@@H](C)CO)C[C@@H]1C,-4,2,/,-8,/,/,/
C[C@@H]1CCCCO[C@H](CN(C)S(=O)(=O)c2ccccc2)[C@@H](C)CN([C@@H](C)CO)C(=O)c2cc(NC(=O)C3CCCCC3)ccc2O1,3,1,/,-2,/,/,/
COc1ccc(OC)c(NC(=O)COC(=O)CCNc2ccccc2OC)c1,-3,-20*,117,-1,7,5.9,-1.8
COc1ccc(-n2nc3cc(N)c(Br)cc3n2)cc1,3,-27*,94,-12,-7,-1.5,-11
O=C(Nc1ccc(Cl)c(Cl)c1)N[C@H]1CC[C@@H](CCn2cc(C3CCCCC3)nn2)O[C@@H]1CO,-3,-44*,/,-3,/,/,?
Cc1nc(Nc2ccccc2)sc1C(=O)Nc1ccccc1,/,-22*,86,/,-29,?,?
SMILES,PglD DTNB,rRNA inh HTS,CR mimetic SO,Cneo AK release,SUMO Mot1 rescue,AID977621,AID977628
CC(=O)Nc1ccc(N2CCOCC2)c(S(=O)(=O)Nc2ccccc2Cl)c1,-3,1,/,0,/,/,/
CC(=O)N1[C@H](CO)[C@H](c2ccc(-c3cccnc3)cc2)[C@H]1CNC(=O)C1CCC1,/,1,/,/,/,/,/
Cc1ccc(NC2c3ncccc3C(=O)N2C2CCCCC2)cc1 (stereo not given),/,/,109,/,10,/,/
CCN(CC)S(=O)(=O)c1cc(NC(=O)C(C)N2CCN(Cc3ccc4c(c3)OCO4)CC2)ccc1C (stereo not given),0,-21*,94,3,10,?,/
O=C(C[C@@H]1CC[C@H](NC(=O)C2CC2)[C@H](CO)O1)Nc1nccs1,10,2,/,-5,/,/,/
C[C@H](CO)N1C[C@H](C)[C@H](CN(C)C(=O)CCCN(C)C)OCCCC[C@H](C)Oc2ccc(NS(=O)(=O)c3ccc(Cl)cc3)cc2C1=O,0,2,/,-4,/,/,/
O=C(CN(CCO)c1ccccc1)Nc1cccc(S(=O)(=O)N2CCCC2)c1,-13,-23*,111,0,-4,/,?
COCCCNc1ccn2nc(-c3ccccc3)cc2n1,-7,-20*,/,3,/,5.4,/
O=S1(=O)N[C@@H](Cc2ccccc2)COc2cc(N3CCC[C@H]3CO)ccc21,/,-16*,/,/,/,/,-8.9
Cc1ccccc1-c1nc(CS(=O)(=O)CC(=O)N2CCCCC2)c(C)o1,3,-19*,99,1,4,-0.96,-6.1
O=C(COc1cccc2c1CCN(Cc1ccccc1F)C2=O)N1CCCCC1,/,-39*,103,/,-5,/,?
Cc1ccccc1SCC(=O)OCC(=O)Nc1sccc1C(N)=O,/,-29*,100,/,0,-8.3,-0.1
Cc1ccc(S(=O)(=O)NCc2c(-c3ccccc3)noc2C)cc1,/,-23*,101,/,45,-8.6,-18
CCOc1ccc(-c2c(C(=O)N/N=C/c3ccccc3)nnn2-c2nonc2N)cc1,/,11,103,/,13,/,/
COCC#Cc1ccc2c(c1)O[C@@H](CN(C)S(=O)(=O)c1cccc(F)c1)[C@@H](C)CN([C@H](C)CO)S2(=O)=O,-38,-20*!,/,51,/,-22,/
CCn1cc(C(c2ccccc2)C(C(C)=O)[N+](=O)[O-])c2ccccc21 (stereo not given),0,-18,84,2,-25,/,/
COc1cc(NC(=O)COC(=O)CC(C)(C)C)c(C)cc1[N+](=O)[O-],/,-22*,93,/,-13,?,/
